Laboratory results: article PMC3135172 (Cell, 2011)
Blank lines part the entries; values can stand above or below the compound they belong to.

Tests used:
H4K12ac = experiment: Enrichment of H4K12ac in cells cultured in trichostatin A; format: cell-based; details: Figure S7H
BPTF PHD finger = experiment: Binding of short H3K4me3 peptide in the absence of DNA; set-up: species or system human; details: Figure S2D
BPTF bromodomain V108A = experiment: ITC of H4K16ac peptide with BPTF bromodomain mutant V108A; format: binding, human; details: Kd outside of the accurately measurable range, Figure 5D
[1] = tested on: PHD-bromo module F154A mutant; experiment: FPA of PHD-bromo mutant F154A with histone peptides; format: binding, human; details: Figure 4B
BPTF bromodomain W91A = experiment: ITC of H4K16ac peptide with BPTF bromodomain mutant W91A; format: binding, human; details: not reliably quantifiable, Figure 5E
BPTF bromodomain = BPTF bromodomain (Homo sapiens, UniProt Q12830); format: binding; details: GST-tagged bromodomain, peptide array on modified cellulose scaffold
Method in brief: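 Each acetylated peptide sits on a cellulose membrane, e.g. H4 residues 11–25 carrying a single ε-amine acetyl-lysine. […] Control and replicate blots were run. Spots that stained on the blot were retested for binding in solution.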

BPTF bromodomain D101A = experiment: ITC of H4K16ac peptide with BPTF bromodomain mutant D101A; format: binding, human; details: not reliably quantifiable, Figure 5E
BPTF bromodomain Y147F = experiment: ITC of H4K16ac peptide with BPTF bromodomain mutant Y147F; format: binding, human; details: Kd outside of the accurately measurable range, Figure 5D

Compound: CC(/C=C/C(=O)NO)=C\[C@@H](C)C(=O)c1ccc(N(C)C)cc1 [trichostatin A]
- enrichment of H4K12ac mark (H4K12ac): substantial enrichment of the mark

- binding of short peptide without DNA (BPTF PHD finger): bound effectively in the absence of DNA
Compound: H3K4me3 peptide: short H3K4me3[1–8] peptide used for the DNA ruler, tested without DNA

Compound: H4K16ac: histone H4 peptide (residues 11–25 on the array) acetylated on the ε-amine of lysine 16
- H4K16ac binding by V108A bromodomain (BPTF bromodomain V108A): modest binding deficits
- peptide binding to F154A mutant [1]: abolishes bromodomain binding of H4K16ac
- H4K16ac binding by W91A bromodomain (BPTF bromodomain W91A): more severe loss of affinity
- SPOT blot interaction / staining (BPTF bromodomain): reproducible staining
- H4K16ac binding by D101A bromodomain (BPTF bromodomain D101A): more severe loss of affinity
- H4K16ac binding by Y147F bromodomain (BPTF bromodomain Y147F): modest binding deficits

- SPOT blot interaction / staining (BPTF bromodomain): reproducible staining
Compound: H4K20ac: histone H4 peptide (residues 11–25 on the array) acetylated on the ε-amine of lysine 20

Compound: unmodified counterpart: unmodified histone H4 peptide, without acetylation [reference compound]
- SPOT blot interaction / staining (BPTF bromodomain): displayed no detectable signal above background
